What was measured:
[1] = target: T1, 5-hydroxytryptamine receptor 1A (Rattus norvegicus, UniProt P19327); assay: Binding affinity was measured against serotonin 5-hydroxytryptamine 1A receptor
T1 sequence (P19327 whole entry): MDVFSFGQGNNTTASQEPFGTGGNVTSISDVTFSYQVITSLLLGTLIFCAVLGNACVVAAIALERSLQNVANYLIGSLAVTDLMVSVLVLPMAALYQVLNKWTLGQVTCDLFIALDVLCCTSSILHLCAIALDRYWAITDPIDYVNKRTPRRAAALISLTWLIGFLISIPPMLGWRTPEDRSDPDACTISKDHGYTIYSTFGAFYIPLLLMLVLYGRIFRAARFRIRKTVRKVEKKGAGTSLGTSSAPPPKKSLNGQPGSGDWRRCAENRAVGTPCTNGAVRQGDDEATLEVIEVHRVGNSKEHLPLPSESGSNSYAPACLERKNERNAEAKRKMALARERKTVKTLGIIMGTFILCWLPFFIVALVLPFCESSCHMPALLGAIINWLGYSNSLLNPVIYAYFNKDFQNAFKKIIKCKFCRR
How it was run: (§1)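 Radioligand binding at 5-HT1A and 5-HT1D receptors, run by the group's earlier published protocol. Each value is the arithmetic mean of at least three independent determinations.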

[2] = target: T2, 5-hydroxytryptamine receptor 1D (Rattus norvegicus, UniProt P28565); assay: Inhibition of forskolin stimulated adenylate cyclase at 5-hydroxytryptamine 1D receptor; format: functional
[3] = target: T2, 5-hydroxytryptamine receptor 1D; assay: Binding affinity was measured against serotonin 5-hydroxytryptamine 1D receptor; how it was run: as §1
[4] = target: T1, 5-hydroxytryptamine receptor 1A; assay: Inhibition of forskolin stimulated adenylate cyclase at 5-hydroxytryptamine 1A receptor; format: functional
[5] = Selectivity value is the ratio between EC50 values of 5-HT1A and 5-HT1D receptors
[6] = Selectivity value is the ratio between IC50 values of 5-HT1A and 5-HT1D receptors

T2 sequence (P28565 whole entry): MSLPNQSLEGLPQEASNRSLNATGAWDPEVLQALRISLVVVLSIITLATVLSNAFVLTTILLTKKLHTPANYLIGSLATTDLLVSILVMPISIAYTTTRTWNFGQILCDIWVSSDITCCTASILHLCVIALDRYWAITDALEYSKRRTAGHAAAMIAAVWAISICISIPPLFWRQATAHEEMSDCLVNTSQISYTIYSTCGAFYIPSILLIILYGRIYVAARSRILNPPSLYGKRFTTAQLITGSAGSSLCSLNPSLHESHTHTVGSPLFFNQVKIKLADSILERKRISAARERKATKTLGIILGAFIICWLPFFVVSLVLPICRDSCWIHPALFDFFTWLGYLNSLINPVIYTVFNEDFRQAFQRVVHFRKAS

SMILES | IC50 [1] [nM] | EC50 [2] [nM] | IC50 [3] [nM] | EC50 [4] [nM] | Selectivity [5] | Selectivity [6]
CN1CCC[C@@H]1Cc1c[nH]c2ccc(Nc3ncccc3[N+](=O)[O-])cc12 | 33 | 1.3 | 3.1 | 47 | 36 | 11
CNS(=O)(=O)Cc1ccc2[nH]cc(CCN(C)C)c2c1 | 640 |  |  | 1300 |  | 
O=[N+]([O-])c1cccnc1Nc1ccc2[nH]cc(C[C@H]3CCCN3)c2c1 | 120 | 1.3 | 6.2 | 220 | 170 | 19
CN1CCC(c2c[nH]c3ccc(Nc4ncccc4[N+](=O)[O-])cc23)C1 (stereo unspecified) | 320 | 2 | 15 | 885 | 440 | 21
CN(C)CCc1c[nH]c2ccc(Nc3ncccc3[N+](=O)[O-])cc12 | 73 | 2 | 10 | 170 | 85 | 7

— ChEMBL document CHEMBL1127604 (J Med Chem, 1994)
